Results on two compounds are retold here after ChEMBL document CHEMBL3785059, “LC-MS-Guided Isolation of Penicilfuranone A: A New Antifibrotic Furancarboxylic Acid from the Plant Endophytic Fungus Penicillium sp. sh18” (J Nat Prod, 2016).

In data set [1] the test system is HSC-T6. Put plainly: Inhibition of TGF-beta1-induced decrease of Smad7 expression in rat HSC-T6 cells after 1 hr by Western blot analysis. The format is functional, cell-based. Summed up:
(§1)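 Serum-starved cells (24 h, no FBS) preincubated 2 h with compound at 1, 2 or 4 μM, DMSO or 10 μM SB431542. Then exposed to TGF-β1 at 10 ng/mL final for 1 h. Lysates (30 μg) immunoblotted for phospho-Smad2/3 and Smad7; membranes reprobed for total Smad2/3 and β-actin for loading.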
Background: Immunoblotting shows a protein as a band on a membrane.

In data set [2] the test system is HSC-T6. The data set is described as follows: Inhibition of TGF-beta-induced type-1 collagen expression in rat HSC-T6 cells after 48 hrs by Western blot analysis. The format is functional, cell-based. Summed up: (§2)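 Cells at 70% confluence serum-starved 24 h (passages 18–25). Preincubated 2 h with compound (1, 2 or 4 μM), DMSO vehicle or 10 μM SB431542, then 10 ng/mL human recombinant TGF-β1 added without wash for 48 h. Whole-cell lysates (30 μg protein) run on SDS-PAGE and immunoblotted with β-actin as loading control.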

Data set [3] has as its system HSC-T6. The data set is described as follows: Inhibition of TGF-beta-induced alpha-SMA expression in rat HSC-T6 cells at 1 to 4 uM after 48 hrs by Western blot analysis. It counts as functional, cell-based. Summed up: as §2
Data set [4] concerns LX2. The data set is described as follows: Effect on Smad2/3 expression in human LX2 cells at 1 to 4 uM after 1 hr by Western blot analysis. It counts as functional, cell-based. The procedure, abridged:
as §1

The target of data set [5] is T1, Mothers against decapentaplegic homolog 2/homolog 3 (Rattus norvegicus) (UniProt O70436+P84025). Put plainly: Inhibition of TGF-beta1-induced Smad2/3 phosphorylation in rat HSC-T6 cells after 1 hr by Western blot analysis. It counts as cell-based. The procedure, abridged:
as §1

A short description of data set [6]: Cytotoxicity against human L02 cells at up to 4 uM after 48 hrs by MTT assay. The following applies: l02, 48 h. The format is cell-based. Summed up: (§3)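 MTT (5 mg/mL stock) added for 4 h at 37 °C. Formazan dissolved in DMSO, OD read at 570 nm. Viability given as % of control; mean ± SEM of three independent experiments.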
On the technique in general: Tetrazolium assays rely on reduction of a dye to a coloured formazan, in cell work by metabolically active cells.

Data set [7] deals with HSC-T6. The data set is described as follows: Inhibition of TGF-beta-induced vimentin expression in rat HSC-T6 cells at 1 to 4 uM after 48 hrs by Western blot analysis. The format is functional, cell-based. Summed up:
as §2

Data set [8] has as its system LX2. Put plainly: Inhibition of TGF-beta-induced alpha-SMA expression in human LX2 cells at 1 to 4 uM after 48 hrs by Western blot analysis. It counts as functional, cell-based. Summed up: as §2
Data set [9] can be described thus: Cytotoxicity against rat HSC-T6 cells at up to 4 uM after 48 hrs by MTT assay. It counts as cell-based. The following applies: hsc-t6, 48 h. The procedure, abridged: as §3
Data set [10] has as its system LX2. The data set is described as follows: Inhibition of TGF-beta-induced CTGF expression in human LX2 cells after 48 hrs by Western blot analysis. The format is functional, cell-based.
Data set [11] relates to HSC-T6. Put plainly: Inhibition of TGF-beta-induced CTGF expression in rat HSC-T6 cells after 48 hrs by Western blot analysis. It counts as functional, cell-based.
The subject of data set [12] is HSC-T6. The data set is described as follows: Effect on Smad2/3 expression in rat HSC-T6 cells at 1 to 4 uM after 1 hr by Western blot analysis. The format is functional, cell-based. The procedure, abridged: as §1
Data set [13] has as its system LX2. Put plainly: Inhibition of TGF-beta-induced vimentin expression in human LX2 cells at 1 to 4 uM after 48 hrs by Western blot analysis. The format is functional, cell-based. The procedure, abridged: as §2
The nature of data set [14]: Cytotoxicity against human LX2 cells at up to 4 uM after 48 hrs by MTT assay. It counts as cell-based. The following applies: lx2, 48 h. Summed up: as §3
Data set [15] concerns the target T2, Mothers against decapentaplegic homolog 2/homolog 3 (Homo sapiens) (UniProt P84022+Q15796). Put plainly: Inhibition of TGF-beta1-induced Smad2/3 phosphorylation in human LX-2 cells after 1 hr by Western blot analysis. The format is cell-based. The procedure, abridged: as §1
Data set [16] deals with LX2. The data set is described as follows: Inhibition of TGF-beta-induced type-1 collagen expression in human LX2 cells after 48 hrs by Western blot analysis. The format is functional, cell-based. The procedure, abridged: as §2
Data set [17] deals with LX2. The data set is described as follows: Inhibition of TGF-beta1-induced decrease of Smad7 expression in human LX2 cells after 1 hr by Western blot analysis. The format is functional, cell-based. Summed up:
as §1

The target in data set [18] is T2, Mothers against decapentaplegic homolog 2/homolog 3 (Homo sapiens). The data set is described as follows: Inhibition of TGF-beta1-induced Smad2/3 phosphorylation in human LX2 cells at 10 uM after 1 hr by Western blot analysis. The format is cell-based. The procedure, abridged: (§4)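 HSC-T6 (rat; RPMI 1640) or LX-2 (human; DMEM) cells with 10% FBS, passages 18-25, were grown to 70% confluence and serum-starved 24 h. They were preincubated 2 h with test agent or DMSO, then exposed to TGF-β1 at a final 10 ng/mL for 1 h. Blots of 30 μg lysate were probed for phospho-Smad2/3 and Smad7, then reprobed for total Smad2/3 and β-actin.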

Data set [19] relates to HSC-T6. The data set is described as follows: Effect on Smad2/3 expression in rat HSC-T6 cells at 10 uM after 1 hr by Western blot analysis. It counts as functional, cell-based. The procedure, abridged: as §4
The test system of data set [20] is HSC-T6. The data set is described as follows: Inhibition of TGF-beta1-induced decrease of Smad7 expression in rat HSC-T6 cells at 10 uM after 1 hr by Western blot analysis. The format is functional, cell-based. The procedure, abridged: as §4
Data set [21] has as its system LX2. Put plainly: Inhibition of TGF-beta1-induced decrease of Smad7 expression in human LX2 cells at 10 uM after 1 hr by Western blot analysis. It counts as functional, cell-based. The procedure, abridged:
as §4

For data set [22], the system named is HSC-T6. The data set is described as follows: Inhibition of TGF-beta-induced vimentin expression in rat HSC-T6 cells at 10 uM after 48 hrs by Western blot analysis. The format is functional, cell-based. Summed up:
(§5)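 Rat HSC-T6 (RPMI 1640) or human LX-2 (DMEM) cells, passages 18-25, at 70% confluence were serum-deprived for 24 h. After 2 h pretreatment with agent or DMSO vehicle, TGF-β1 was added without washing at a final 10 ng/mL for 48 h. Whole-cell lysates (30 μg) were blotted for vimentin, with β-actin as the loading control.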

In data set [23] the test system is LX2. The data set is described as follows: Inhibition of TGF-beta-induced vimentin expression in human LX2 cells at 10 uM after 48 hrs by Western blot analysis. It counts as functional, cell-based. Summed up: as §5
In data set [24] the target is T1, Mothers against decapentaplegic homolog 2/homolog 3 (Rattus norvegicus). Put plainly: Inhibition of TGF-beta1-induced Smad2/3 phosphorylation in rat HSC-T6 cells at 10 uM after 1 hr by Western blot analysis. It counts as cell-based. Summed up:
as §4

Data set [25] concerns LX2. Put plainly: Effect on Smad2/3 expression in human LX2 cells at 10 uM after 1 hr by Western blot analysis. The format is functional, cell-based. Summed up: as §4

Calls of active or inactive are those of the source. No cut-off for these calls is given here.

T2 sequence (P84022 whole entry, looked up): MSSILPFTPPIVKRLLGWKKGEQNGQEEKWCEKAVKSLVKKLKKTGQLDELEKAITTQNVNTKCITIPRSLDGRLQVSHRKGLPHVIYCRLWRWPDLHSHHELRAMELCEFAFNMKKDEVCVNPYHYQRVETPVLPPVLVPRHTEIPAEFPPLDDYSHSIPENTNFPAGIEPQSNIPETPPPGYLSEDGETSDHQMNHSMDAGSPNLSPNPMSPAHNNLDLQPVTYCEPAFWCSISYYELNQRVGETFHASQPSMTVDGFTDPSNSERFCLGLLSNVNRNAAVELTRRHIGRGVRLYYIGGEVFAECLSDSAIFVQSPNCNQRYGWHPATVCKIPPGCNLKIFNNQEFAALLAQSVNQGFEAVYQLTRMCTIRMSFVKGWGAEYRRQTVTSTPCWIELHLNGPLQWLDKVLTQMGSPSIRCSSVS
T2 sequence (Q15796 whole entry, looked up): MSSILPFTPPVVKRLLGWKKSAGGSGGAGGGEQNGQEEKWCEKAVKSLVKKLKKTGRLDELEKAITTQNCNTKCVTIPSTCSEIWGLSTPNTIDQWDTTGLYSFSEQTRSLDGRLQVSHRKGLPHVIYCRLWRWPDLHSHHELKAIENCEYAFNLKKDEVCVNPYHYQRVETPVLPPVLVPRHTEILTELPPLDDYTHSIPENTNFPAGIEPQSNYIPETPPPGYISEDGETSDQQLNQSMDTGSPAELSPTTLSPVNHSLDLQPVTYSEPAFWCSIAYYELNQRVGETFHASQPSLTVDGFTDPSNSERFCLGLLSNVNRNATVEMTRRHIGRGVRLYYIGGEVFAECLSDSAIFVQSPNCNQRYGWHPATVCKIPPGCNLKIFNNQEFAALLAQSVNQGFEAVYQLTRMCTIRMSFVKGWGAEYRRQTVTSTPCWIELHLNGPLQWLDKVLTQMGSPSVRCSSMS
T1 sequence (O70436 whole entry, looked up): as the sequence (Q15796 whole entry, looked up) above, with P90A, I93V, N154S counted along it
T1 sequence (P84025 whole entry, looked up): as the sequence (P84022 whole entry, looked up) above

As to `CC/C=C/C=C/[C@@]1(C)OC([C@H]2[C@@H](C)C(=O)c3cc(OC)c(O)c(O)c3[C@@]2(C)O)=C(C(=O)OC)C1=O`, the inhibition result (in the data set with HSC-T6 [1]; in the data set on HSC-T6 [2]; in data set [5]; in the data set on LX2 [10]; in the data set with HSC-T6 [11]; in [15]) was “Dose-dependent effect” throughout. Also, the inhibition result with LX2 [16] and with LX2 [17] was “Dose-dependent effect” each time. Also, the inhibition result in the data set with HSC-T6 [3], in the data set on HSC-T6 [7], with LX2 [8] and with LX2 [13] was “Active” throughout. For the same compound, the outcome in the data set on LX2 [4] and in the data set on HSC-T6 [12] was inactive. The Activity result in data set [6], in data set [9] and in data set [14] was “Non-toxic” in each case.

For `NC(=O)c1ccc(-c2nc(-c3ccccn3)c(-c3ccc4c(c3)OCO4)[nH]2)cc1`, the inhibition entry (in [18]; with HSC-T6 [20]; in the data set on LX2 [21]; in [24]) was “Dose-dependent effect” throughout. The result in the data set on HSC-T6 [19] and in the data set on LX2 [25] was inactive. Besides, the inhibition entry with HSC-T6 [22] and with LX2 [23] was “Active” each time.
